HTRA1 inh: HTRA1 (human) protease inhibition; AID 504803; inhibition, % at 5.96 µM; hit rate 0.5% among 340,000; recombinant HTRA1, FP-rhodamine activity-based probe, fluorescence polarization; Q92743; in the data active = inhibition above about 36%
SIAE primary: human SIAE inhibition, primary screen; Q9HAT2; SIAE FP-Rh probe binding, fluorescence polarization; inhibition, % at 9.66 µM; hit rate 0.69% among 370,000; AID 1053197;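 active = inhibition above a cutoff: mean of compounds within the control limits plus 3 SD of those, cut at about 17% in these data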
ABHD4 inh: ABHD4 (mouse) inhibition, primary FP screen; Q8VD66; purified mABHD4, FP-Rh probe fluorescence polarization; inhibition, % at 8.92 µM; hit rate 0.54% among 370,000; AID 720543;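 active = inhibition exceeding the mean over every tested compound plus 3 SD, cut at about 30% in these data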
Target sequence (Q8VD66 whole entry, looked up): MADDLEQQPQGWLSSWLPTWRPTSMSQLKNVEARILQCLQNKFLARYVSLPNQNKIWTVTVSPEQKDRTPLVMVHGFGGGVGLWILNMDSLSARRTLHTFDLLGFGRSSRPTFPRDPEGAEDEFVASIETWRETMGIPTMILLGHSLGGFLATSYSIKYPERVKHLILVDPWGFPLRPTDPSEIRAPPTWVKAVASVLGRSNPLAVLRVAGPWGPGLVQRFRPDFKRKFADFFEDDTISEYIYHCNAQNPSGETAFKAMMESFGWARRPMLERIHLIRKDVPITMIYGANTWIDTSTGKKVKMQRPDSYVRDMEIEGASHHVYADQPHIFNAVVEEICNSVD
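system = mouse ABHD4 enzyme, wild type | medium = HEPES pH 7.0, NaCl, Pluronic buffer | also added = FP-Rh probe | incubation = Enzyme–compound pre-incubation 45 min, then probe 60 min, both 25 °C | technique = fluorescence polarization, excitation 525 nm, emission 598 nm, BODIPY TMR filters | controls = S159A mutant high control, sample median low control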
PRMT1 FP inh: blocks human protein arginine methyltransferase 1. Q99873. recombinant PRMT1, activity-based probe fluorescence polarization. inhibition, % at 2.79 µM. hit rate 1.3% among 370,000. AID 652257;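 active = inhibition above about 21% made by adding two undisclosed values, limit read from the data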
Target sequence (Q99873 whole entry, looked up): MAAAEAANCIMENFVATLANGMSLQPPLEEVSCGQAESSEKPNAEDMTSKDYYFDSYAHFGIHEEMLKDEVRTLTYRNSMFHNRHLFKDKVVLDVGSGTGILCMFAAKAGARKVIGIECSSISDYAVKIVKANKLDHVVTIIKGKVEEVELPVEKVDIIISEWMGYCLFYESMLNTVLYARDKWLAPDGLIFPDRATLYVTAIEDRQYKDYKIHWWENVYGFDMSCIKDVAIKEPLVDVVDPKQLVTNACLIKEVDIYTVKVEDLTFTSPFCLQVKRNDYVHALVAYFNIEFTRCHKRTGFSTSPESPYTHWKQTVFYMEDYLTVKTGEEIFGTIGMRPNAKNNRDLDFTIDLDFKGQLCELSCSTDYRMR
TCR-CD3 inh: inhibitors of human TCR-CD3 interaction; TAMRA-labeled TCR probe fluorescence, biochemical; inhibition, % at 9.4 µM; hit rate 0.37% among 360,000; in the data active = inhibition above about 19%;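 note: recombinant mutant TCR 2C K166C tagged with TAMRA read by polarization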
PRMT1 confirm: PRMT1 (human) inhibition, FP confirmation. shares compounds with PRMT1 FP inh. recombinant His-PRMT1, activity-based probe fluorescence polarization. inhibition, % at 2.79 µM. hit rate 42% among 3,300. AID 687036;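 active = mean inhibition across replicates above the hit cutoff derived for the earlier primary screen, cut at about 22% in these data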
Large screens that a line does not name were inactive (follow-up assays come after a bar, where shown). An excerpt weighted towards active compounds, which were near 2.5% of everything screened.

COC(=O)[C@]12C[C@H](CC(=O)NCc3ccc(OC)c(OC)c3)C(=O)N(Cc3cccc4ccccc34)C1=C[C@H](C1CCCC1)O[C@@H]2C	none (no result: HTRA1 inh, TCR-CD3 inh)
CC(=O)NCCN=Cc1sc2ccccc2c1O	PRMT1 FP inh 39.9 | PRMT1 confirm 29.9
COc1ccc(CSc2nnc(SCC(=O)Nc3ccccc3-c3ccccc3)s2)cc1	none (no result: HTRA1 inh, TCR-CD3 inh)
COc1ccccc1/C=C/CN1CCCC(CO)(CCc2ccccc2)C1 (centres undefined)	none
COc1c(O)cccc1[C@@H](O)C1CCN(CCc2ccc(F)cc2)CC1	PRMT1 FP inh 36 | PRMT1 confirm inactive
COc1ccc2nc(NC(=S)N(C)C)sc2c1	PRMT1 FP inh 28 | PRMT1 confirm inactive
COc1ccc(Cc2nnc(N)s2)cc1OC	none
COCCNc1oc(-c2ccc(C)cc2)nc1C#N	none
CC(C)CC1=NN2C(=N)/C(=C\c3coc4ccccc4c3=O)C(=O)N=C2S1	PRMT1 FP inh 34 | PRMT1 confirm 48
N#Cc1cccc(NC(=O)OCCN2C(=O)CCC23CCC(c2ccccc2)CC3)c1 (centres undefined)	none (no result: HTRA1 inh, TCR-CD3 inh)
Nc1cccnc1Sc1cccc(Cl)c1	PRMT1 FP inh 31.2 | PRMT1 confirm inactive
Cc1ccc(/C=C/C(=O)N2CCN(c3ncccn3)CC2)o1	PRMT1 FP inh 50 | PRMT1 confirm 36
Cc1c(N2C(=O)/C(=C/c3ccccc3)SC2=S)c(=O)n(-c2ccccc2)n1C	none
Cc1nc(SCc2ccc(O)c([N+](=O)[O-])c2)c([N+](=O)[O-])[nH]1	PRMT1 FP inh 35 | PRMT1 confirm inactive
O=C(CSc1nc2ccccc2c(=O)n1Cc1ccco1)NCc1ccco1	none
O=C(Nc1ccc(OC(F)(F)F)cc1)Nc1c(-c2ccccc2)nc2ncccn12	none (no result: HTRA1 inh, TCR-CD3 inh)
CSc1nnc(NC(=O)c2ccc3c(c2)OCO3)s1	none
c1coc(-c2cc3nc(NCc4ccc5c(c4)OCO5)ccn3n2)c1	PRMT1 FP inh 31.6 (no result: HTRA1 inh) | PRMT1 confirm inactive
CC(=O)c1sc(NC(=O)c2ccccc2F)nc1-c1ccccc1	none
O=C(O)CN1C(=O)C=CC1=O	PRMT1 FP inh 63.6 | PRMT1 confirm 74.7
CCCCC(CC)c1nnc(NC(=O)c2cccs2)s1 (centres undefined)	none
O=S1(=O)C=CCN1Cc1cn(Cc2ccc(F)cc2)nn1	none (no result: HTRA1 inh, TCR-CD3 inh)
COc1ccc(N2C(=O)CC(n3c(CCCCO)nc4ccccc43)C2=O)cc1 (centres undefined)	PRMT1 FP inh 25 | PRMT1 confirm inactive
COc1cccc(-c2cc3nc(-c4ccco4)cc(N4CCN(C(C)=O)CC4)n3n2)c1	PRMT1 FP inh 49.9 (no result: HTRA1 inh, TCR-CD3 inh) | PRMT1 confirm inactive
COCc1cccc(-c2csc(C(N)c3ccc(F)c(F)c3)n2)c1 (centres undefined)	none (no result: HTRA1 inh)
CCC(=O)N1CCC(C(=O)NC2CCCc3ccccc32)CC1 (centres undefined)	none (no result: HTRA1 inh, TCR-CD3 inh)
CN(C)S(=O)(=O)c1cccc(C(=O)C2=C3SC=C(c4ccccc4)N3CC2)c1	PRMT1 FP inh 26.5 | PRMT1 confirm 27.9
Cc1ccccc1CN1CCCCC(NC(=O)Nc2ccccc2-c2ccccc2)C1=O (centres undefined)	none (no result: HTRA1 inh, TCR-CD3 inh)
C=CCn1c(SCC(N)=O)nnc1-c1ccc(C)cc1	none (no result: HTRA1 inh, TCR-CD3 inh)
CC(=O)c1cc(-c2ccc3[nH]ccc3c2)c(=O)n2c1CCC2	none (no result: HTRA1 inh, TCR-CD3 inh)
Cc1ccccc1NC(=O)c1sc2nc(N3CCOCC3)c3c(c2c1N)CCCC3	PRMT1 FP inh 42 | PRMT1 confirm 41
Cc1ccc(Nc2c(-c3ccc(C)o3)nc3cnccn23)cc1	PRMT1 FP inh 58 | PRMT1 confirm inactive
COc1cccc(N2C(=O)CC(Sc3nc(C)cc(C)n3)C2=O)c1 (centres undefined)	none
COc1ccc(NC(=O)Nc2ccc3c(c2)N(C)C(=O)CS3)cc1OC	none
CC(=O)c1cccc(NC(=O)/C(=C\c2ccco2)NC(=O)c2cccs2)c1	none
Cc1cc(C)n(CCc2nc(-c3ccco3)cs2)n1	PRMT1 FP inh 40.1 | PRMT1 confirm 57.3
COc1ccc(S(=O)(=O)N2CCN(C(=O)CN3C(=O)NC(C)(C)C3=O)CC2)cc1	none
CCOc1ccc(-n2ccnc(SCC(=O)Nc3cccc(OC)c3)c2=O)cc1	PRMT1 FP inh 39 | PRMT1 confirm 42
COc1ccc(N2C(=O)CC(N3CCC(O)(c4ccc(Cl)cc4)CC3)C2=O)cc1 (centres undefined)	PRMT1 FP inh 77 | PRMT1 confirm inactive
O=C(CSC1=NCCS1)Nc1ccc(S(=O)(=O)NC2CCCCC2)cc1	PRMT1 FP inh 29.3 | PRMT1 confirm 26.1
O=C(C1=C(O)C(=O)N(c2ncccn2)C1c1cccc(Cl)c1)c1ccco1 (centres undefined)	none
COc1ccc(N2C(=O)CC(Sc3n[nH]c(-c4cccc(C)c4)n3)C2=O)cc1 (centres undefined)	PRMT1 FP inh 44.2 (no result: HTRA1 inh) | PRMT1 confirm 60.0
CC(C)(C)Sc1ccc(N)nc1	PRMT1 FP inh 36.3 | PRMT1 confirm inactive
C=CS(=O)(=O)c1sc(Cl)c(N2CCOCC2)c1[N+](=O)[O-]	PRMT1 FP inh 68 | PRMT1 confirm 82
CN(C)c1cccc(/C=C2\CC3(OC(=O)C4CCCC4)CCCN2C3)c1 (centres undefined)	none (no result: HTRA1 inh, TCR-CD3 inh)
Cc1ccc(S(=O)(=O)NN=CC=CC=NNS(=O)(=O)c2ccc(C)cc2)cc1	PRMT1 FP inh 39.2 | PRMT1 confirm 44.1
CCN1/C(=C\C(=S)Nc2ccccc2)Sc2ccccc21	PRMT1 FP inh 71 | PRMT1 confirm inactive
O=C1C=CC(=O)N1c1cccc(-c2ccccc2)c1	PRMT1 FP inh 90.8 | PRMT1 confirm 94.4
CN=C(c1ccco1)n1c(=S)nc(-c2ccco2)n(C)c1=S	PRMT1 FP inh 30.3 | PRMT1 confirm 22.9
O=c1oc2c(-c3cccc(F)c3)cc(O)cc2s1	PRMT1 FP inh 36.1 | PRMT1 confirm inactive
O=C(CCc1ccccc1)N[C@H]1[C@H](OCc2ccccc2)CCC[C@@]12C(=O)N(Cc1ccccc1)c1ccc(-c3ccsc3)cc12	none (no result: HTRA1 inh, TCR-CD3 inh)
COc1ccc(CNC(=O)OC2CC3CC2[C@H]2CCCCN2C3)cc1 (some centres undefined)	none (no result: HTRA1 inh, TCR-CD3 inh)
O=C(c1ccco1)N1CCN(C(=O)c2cc(-c3ccncc3)nc3ccc(Br)cc23)CC1	none
COC(=O)c1ccccc1NC(=O)c1nc(S(=O)(=O)Cc2ccccc2)ncc1Cl	none
COc1ccc(NC(=S)NCCN2CCC(C)CC2)cc1Cl	PRMT1 FP inh 48 | PRMT1 confirm 46
O=C(Nc1ccncc1)c1ccc(Cl)c(Cl)c1	PRMT1 FP inh 27.6 | PRMT1 confirm inactive
CCN(CC)c1ccc(-c2nn3c(-c4ccc(C(C)(C)C)cc4)nnc3s2)cc1	none (no result: HTRA1 inh, TCR-CD3 inh)
COc1ccc(C/C(N)=N/OC(=O)c2cccc([N+](=O)[O-])c2)cc1	PRMT1 FP inh 45 | PRMT1 confirm inactive
